In brackets after ≈: the same amount, converted by molar mass.
What was measured:
[Candida] auris [1] = Antifungal activity against Candida auris AR Bank # 0384 assessed as fungal growth inhibition by double dilution method; assay type: functional; settings: Candidozyma auris
Outline: (§1)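 Broth microdilution after CLSI M27-A3/M38-A2 with minor changes. Single colony grown overnight in YPD at 35 °C, 200 rpm. Compound final range 0.06-31.3 µg/mL; incubated 48 h at 35 °C.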

[Candida] auris [2] = Antifungal activity against Candida auris AR Bank # 387 assessed as fungal growth inhibition by double dilution method; assay type: functional; settings: Candidozyma auris; outline: as §1
[Candida] auris [3] = Antifungal activity against Candida auris AR Bank # 383 assessed as fungal growth inhibition by double dilution method; assay type: functional; settings: Candidozyma auris; outline: as §1
HEK293 = assay: Cytotoxicity against human HEK-293 cells assessed as reduction in cell viability at 31.3 microg/ml; assay type: toxicity, cell-based; settings: dose 31.3 µg/ml
Outline: (§2)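 Cells in DMEM with 10% FBS and 1% Pen/Strep, seeded at 10,000 cells/well and held overnight at 37 °C, 5% CO2. Compounds added at final 31.3-0.12 µg/mL (0.05% DMSO vehicle) for 24 h. Resazurin then added for 6 h; fluorescence read at ex 560/em 590. Triton X-100 1% as positive control; values normalized to vehicle. Run in quadruplicate.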

[Candida] haemuloni [4] = Antifungal activity against Candida haemulonii AR Bank # 395 assessed as fungal growth inhibition by double dilution method; assay type: functional; settings: Candidozyma haemuli; outline: as §1
Candida albicans [5] = assay: Antifungal activity against Candida albicans ATCC 64124 assessed as fungal growth inhibition by double dilution method; assay type: functional
Outline: (§3)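 Broth microdilution after CLSI M27-A3/M38-A2 with minor modifications. A single colony was grown overnight in YPD at 35 °C with shaking at 200 rpm. Cells were mixed 1:1 with compound (final 0.06-31.3 µg/mL, from DMSO stocks) and incubated 48 h at 35 °C.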

Candida albicans [6] = assay: Antifungal activity against itraconazole/fluconazole resistant Candida albicans ATCC MYA-1003 assessed as fungal growth inhibition by double dilution method; assay type: functional; outline: as §3
Candida duobushaemulonii [7] = assay: Antifungal activity against Candida duobushaemulonii AR Bank # 391 assessed as fungal growth inhibition by double dilution method; assay type: functional; settings: Candidozyma duobushaemuli; outline: as §1
J774.A1 = assay: Cytotoxicity against J774A.1 cells assessed as reduction in cell viability at 31.3 microg/ml; assay type: toxicity, cell-based; settings: mouse, dose 31.3 µg/ml; outline: as §2
[Candida] haemuloni [8] = Antifungal activity against Candida haemulonii AR Bank # 393 assessed as fungal growth inhibition by double dilution method; assay type: functional; settings: Candidozyma haemuli; outline: as §1
Nakaseomyces glabratus [9] = assay: Antifungal activity against Candida glabrata ATCC 22019 assessed as fungal growth inhibition by double dilution method; assay type: functional; outline: as §1
[Candida] auris [10] = Antifungal activity against Candida auris AR Bank # 390 assessed as fungal growth inhibition by double dilution method; assay type: functional; settings: Candidozyma auris; outline: as §1
Kodamaea ohmeri = assay: Antifungal activity against Kodamaea ohmeri AR Bank # 396 assessed as fungal growth inhibition by double dilution method; assay type: functional; outline: as §1
[Candida] auris [11] = Antifungal activity against Candida auris AR Bank # 386 assessed as fungal growth inhibition by double dilution method; assay type: functional; settings: Candidozyma auris; outline: as §1
Aspergillus terreus = assay: Antifungal activity against Aspergillus terreus ATCC MYA-3633 assessed as fungal growth inhibition by double dilution method; assay type: functional
[Candida] auris [12] = Antifungal activity against Candida auris AR Bank # 0390 assessed as fungal growth inhibition by double dilution method; assay type: functional; settings: Candidozyma auris; outline: as §1
Cryptococcus neoformans = assay: Antifungal activity against Cryptococcus neoformans ATCC MYA-895 assessed as fungal growth inhibition by double dilution method; assay type: functional; outline: as §1
[Candida] auris [13] = Antifungal activity against Candida auris AR Bank # 385 assessed as fungal growth inhibition by double dilution method; assay type: functional; settings: Candidozyma auris; outline: as §1
Clavispora lusitaniae = assay: Antifungal activity against Clavispora lusitaniae AR Bank # 398 assessed as fungal growth inhibition by double dilution method; assay type: functional; outline: as §1
Candida albicans [14] = assay: Antifungal activity against Candida albicans ATCC 10231 assessed as fungal growth inhibition by double dilution method; assay type: functional; outline: as §1
Saccharomyces cerevisiae [15] = assay: Antifungal activity against Saccharomyces cerevisiae AR Bank # 400 assessed as fungal growth inhibition by double dilution method; assay type: functional; outline: as §1
Candida albicans [16] = assay: Antifungal activity against itraconazole/fluconazole resistant Candida albicans ATCC MYA-1237 assessed as fungal growth inhibition by double dilution method; assay type: functional; outline: as §3
Candida albicans [17] = assay: Antifungal activity against itraconazole/fluconazole resistant Candida albicans ATCC 90819 assessed as fungal growth inhibition by double dilution method; assay type: functional; outline: as §3
Candida albicans [18] = assay: Antifungal activity against itraconazole/fluconazole susceptible Candida albicans ATCC MYA-2876 assessed as fungal growth inhibition by double dilution method; assay type: functional; outline: as §3
Candida duobushaemulonii [19] = assay: Antifungal activity against Candida duobushaemulonii AR Bank # 392 assessed as fungal growth inhibition by double dilution method; assay type: functional; settings: Candidozyma duobushaemuli; outline: as §1
[Candida] auris [20] = Antifungal activity against Candida auris AR Bank # 384 assessed as fungal growth inhibition by double dilution method; assay type: functional; settings: Candidozyma auris; outline: as §1
Nakaseomyces glabratus [21] = assay: Antifungal activity against Candida glabrata ATCC 2001 assessed as fungal growth inhibition by double dilution method; assay type: functional; outline: as §1
Aspergillus nidulans = assay: Antifungal activity against Aspergillus nidulans ATCC 38163 assessed as fungal growth inhibition by double dilution method; assay type: functional
[Candida] auris [22] = Antifungal activity against Candida auris AR Bank # 382 assessed as fungal growth inhibition by double dilution method; assay type: functional; settings: Candidozyma auris; outline: as §1
Pichia kudriavzevii [23] = assay: Antifungal activity against Pichia kudriavzevii AR Bank # 397 assessed as fungal growth inhibition by double dilution method; assay type: functional; outline: as §1
Aspergillus fumigatus [24] = assay: Antifungal activity against Aspergillus fumigatus NRRL 5109 assessed as fungal growth inhibition by double dilution method; assay type: functional
[Candida] auris [25] = Antifungal activity against Candida auris AR Bank # 381 assessed as fungal growth inhibition by double dilution method; assay type: functional; settings: Candidozyma auris; outline: as §1
[Candida] auris [26] = Antifungal activity against Candida auris AR Bank # 388 assessed as fungal growth inhibition by double dilution method; assay type: functional; settings: Candidozyma auris; outline: as §1
Candida duobushaemulonii [27] = assay: Antifungal activity against Candida duobushaemulonii AR Bank # 394 assessed as fungal growth inhibition by double dilution method; assay type: functional; settings: Candidozyma duobushaemuli; outline: as §1
Pichia kudriavzevii [28] = assay: Antifungal activity against Pichia kudriavzevii ATCC 6258 assessed as fungal growth inhibition by double dilution method; assay type: functional; outline: as §1
Aspergillus flavus = assay: Antifungal activity against Aspergillus flavus ATCC MYA-3631 assessed as fungal growth inhibition by double dilution method; assay type: functional
Aspergillus fumigatus [29] = assay: Antifungal activity against Aspergillus fumigatus NRRL 6113 assessed as fungal growth inhibition by double dilution method; assay type: functional
Candida albicans [30] = assay: Antifungal activity against itraconazole/fluconazole susceptible Candida albicans ATCC MYA-2310 assessed as fungal growth inhibition by double dilution method; assay type: functional; outline: as §3
[Candida] auris [31] = Antifungal activity against Candida auris AR Bank # 389 assessed as fungal growth inhibition by double dilution method; assay type: functional; settings: Candidozyma auris; outline: as §1
Saccharomyces cerevisiae [32] = assay: Antifungal activity against Saccharomyces cerevisiae AR Bank # 399 assessed as fungal growth inhibition by double dilution method; assay type: functional; outline: as §1
Aspergillus fumigatus [33] = assay: Antifungal activity against Aspergillus fumigatus NRRL 163 assessed as fungal growth inhibition by double dilution method; assay type: functional

C[C@@H]1[C@H](O)[C@@H](C)/C=C/C=C/C=C/C=C/C=C/C=C/C=C/[C@H](O[C@@H]2O[C@H](C)[C@@H](O)[C@H](N)[C@@H]2O)C[C@@H]2O[C@](O)(C[C@@H](O)C[C@@H](O)[C@H](O)CC[C@@H](O)C[C@@H](O)CC(=O)O[C@H]1C)C[C@H](O)[C@H]2C(=O)O [AMPHOTERICIN B]
MIC ([Candida] auris [1]): 1.95 µg/mL (≈ 2.11 µM)
MIC ([Candida] auris [2]): 0.98 µg/mL (≈ 1.06 µM)
MIC ([Candida] auris [3]): 1.95 µg/mL (≈ 2.11 µM)
Activity (HEK293): Non-Toxic
MIC ([Candida] haemuloni [4]): 3.9 µg/mL (≈ 4.22 µM)
MIC (Candida albicans [5]): 1.95 µg/mL (≈ 2.11 µM)
MIC (Candida albicans [6]): 0.98 µg/mL (≈ 1.06 µM)
MIC (Candida duobushaemulonii [7]): 7.8 µg/mL (≈ 8.44 µM)
Activity (J774.A1): Non-Toxic
MIC ([Candida] haemuloni [8]): 15.6 µg/mL (≈ 16.9 µM)
MIC (Nakaseomyces glabratus [9]): 0.98 µg/mL (≈ 1.06 µM)
MIC ([Candida] auris [10]): 1.95 µg/mL (≈ 2.11 µM)
MIC (Kodamaea ohmeri): 1.95 µg/mL (≈ 2.11 µM)
MIC ([Candida] auris [11]): 0.98 µg/mL (≈ 1.06 µM)
MIC (Aspergillus terreus): 3.9 µg/mL (≈ 4.22 µM)
MIC ([Candida] auris [12]): 1.95 µg/mL (≈ 2.11 µM)
MIC (Cryptococcus neoformans): 7.8 µg/mL (≈ 8.44 µM)
MIC ([Candida] auris [13]): 1.95 µg/mL (≈ 2.11 µM)
MIC (Clavispora lusitaniae): 3.9 µg/mL (≈ 4.22 µM)
MIC (Candida albicans [14]): 1.95 µg/mL (≈ 2.11 µM)
MIC (Saccharomyces cerevisiae [15]): 1.95 µg/mL (≈ 2.11 µM)
MIC (Candida albicans [16]): 1.95 µg/mL (≈ 2.11 µM)
MIC (Candida albicans [17]): 0.98 µg/mL (≈ 1.06 µM)
MIC (Candida albicans [18]): 1.95 µg/mL (≈ 2.11 µM)
MIC (Candida duobushaemulonii [19]): 7.8 µg/mL (≈ 8.44 µM)
MIC ([Candida] auris [20]): 1.95 µg/mL (≈ 2.11 µM)
MIC (Nakaseomyces glabratus [21]): 0.98 µg/mL (≈ 1.06 µM)
MIC (Aspergillus nidulans): 15.6 µg/mL (≈ 16.9 µM)
MIC ([Candida] auris [22]): 0.98 µg/mL (≈ 1.06 µM)
MIC (Pichia kudriavzevii [23]): 0.49 µg/mL (≈ 0.53 µM)
MIC (Aspergillus fumigatus [24]): 0.98 µg/mL (≈ 1.06 µM)
MIC ([Candida] auris [25]): 0.98 µg/mL (≈ 1.06 µM)
MIC ([Candida] auris [26]): 1.95 µg/mL (≈ 2.11 µM)
MIC (Candida duobushaemulonii [27]): 0.98 µg/mL (≈ 1.06 µM)
MIC (Pichia kudriavzevii [28]): 0.98 µg/mL (≈ 1.06 µM)
MIC (Aspergillus flavus): 31.3 µg/mL (≈ 33.9 µM)
MIC (Aspergillus fumigatus [29]): 1.95 µg/mL (≈ 2.11 µM)
MIC (Candida albicans [30]): 0.98 µg/mL (≈ 1.06 µM)
MIC ([Candida] auris [31]): 1.95 µg/mL (≈ 2.11 µM)
MIC (Saccharomyces cerevisiae [32]): 15.6 µg/mL (≈ 16.9 µM)
MIC (Aspergillus fumigatus [33]): 0.98 µg/mL (≈ 1.06 µM)

Reference: ChEMBL document CHEMBL5329156, “Discovery and development of novel substituted monohydrazides as potent antifungal agents” (RSC Med Chem, 2023)
